pIC50: −log10 of the molar value. Activity calls are given as the source filed them. The rule behind the calls is not given here.

This is an account of results in ChEMBL document CHEMBL4138193, “Novel indole and triazole based hybrid molecules exhibit potent anti-adipogenic and antidyslipidemic activity by activating Wnt3a/β-catenin pathway” (Eur J Med Chem, 2018).

Experiment [1] concerns 3T3-L1. The experiment in a line: Anti-adipogenic activity in mouse differentiated 3T3L1 cells assessed as inhibition of adipogenesis at 20 uM after 20 mins by Oil Red O staining based assay. Type of experiment: functional. In outline:
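3T3-L1 preadipocytes given 20 µM compound with differentiation media. Oil red O stain (20 min) extracted, absorbance at 492 nm measured against MDI+ control, n=3, mean ± SD, Student t test.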

In experiment [2] the test system is 3T3-L1. The experiment in a line: Anti-adipogenic activity in mouse 3T3L1 cells assessed as inhibition of adipogenesis after 20 mins by Oil Red O staining based assay. The experiment is classed as functional, cell-based. The note with it: 3T3-L1, 20 min. In outline: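 3T3-L1 preadipocytes differentiated with compound at 0.1, 1, 3, 10, 30, 100 and 300 µM. Oil red O absorbance read at 492 nm, concentrations log-transformed and fitted by non-linear regression to give IC50. Two to three independent experiments, mean ± SEM.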

The test system of experiment [3] is Syrian golden hamster. Briefly: Induction of reverse cholestrol transport in high fat diet-induced dyslipidemia Syrian Golden hamster model assessed as increase in ABCG5 mRNA expression in eWAT at 100 mg/kg, po administered for 1 week by qRT-PCR analysis. The experiment is classed as functional, organism-based. Particulars: Mesocricetus auratus.
Experiment [4] concerns Syrian golden hamster. Briefly: Induction of reverse cholestrol transport in high fat diet-induced dyslipidemia Syrian Golden hamster model assessed as increase in SCARB1 mRNA expression in liver at 100 mg/kg, po administered for 1 week by qRT-PCR analysis. Particulars: Mesocricetus auratus. The experiment is classed as functional, organism-based.
Experiment [5] deals with Syrian golden hamster. Briefly: Induction of reverse cholestrol transport in high fat diet-induced dyslipidemia Syrian Golden hamster model assessed as decrease in CETP mRNA expression in liver at 100 mg/kg, po administered for 1 week by qRT-PCR analysis. The experiment is classed as functional, organism-based. Particulars: Mesocricetus auratus.
Experiment [6] concerns Syrian golden hamster. Briefly: Induction of reverse cholestrol transport in high fat diet-induced dyslipidemia Syrian Golden hamster model assessed as decrease in NPCL1 mRNA expression in liver at 100 mg/kg, po administered for 1 week by qRT-PCR analysis. Type of experiment: functional, organism-based. Particulars: Mesocricetus auratus.
Experiment [7] has as its system Syrian golden hamster. Briefly: Induction of reverse cholestrol transport in high fat diet-induced dyslipidemia Syrian Golden hamster model assessed as increase in ABCA1 mRNA expression in eWAT at 100 mg/kg, po administered for 1 week by qRT-PCR analysis. Type of experiment: functional, organism-based. Particulars: Mesocricetus auratus.
Experiment [8] relates to Syrian golden hamster. The experiment in a line: Induction of reverse cholestrol transport in high fat diet-induced dyslipidemia Syrian Golden hamster model assessed as decrease in CYP7A1 mRNA expression in liver at 100 mg/kg, po administered for 1 week by qRT-PCR analysis. Type of experiment: functional, organism-based. Particulars: Mesocricetus auratus.
In experiment [9] the test system is Syrian golden hamster. The experiment in a line: Induction of reverse cholestrol transport in high fat diet-induced dyslipidemia Syrian Golden hamster model assessed as increase in LCAT mRNA expression in liver at 100 mg/kg, po administered for 1 week by qRT-PCR analysis. The experiment is classed as functional, organism-based. Particulars: Mesocricetus auratus.

The subject of experiment [10] is Syrian golden hamster. The experiment in a line: Induction of reverse cholestrol transport in high fat diet-induced dyslipidemia Syrian Golden hamster model assessed as increase in ABCG8 mRNA expression in eWAT at 100 mg/kg, po administered for 1 week by qRT-PCR analysis. The experiment is classed as functional, organism-based. Particulars: Mesocricetus auratus.

Regarding `Cc1ccc(S(=O)(=O)n2cc(CN(Cc3cn(Cc4cccc(F)c4F)nn3)C(=O)C(F)(F)F)c3ccccc32)cc1`, in the experiment with 3T3-L1 [1], the inhibition at 20 µM is 31.9%. The pIC50 with 3T3-L1 [2] was 4.72.
Take `Cc1ccc(S(=O)(=O)n2cc(CN(Cc3cn(Cc4ccccc4)nn3)S(=O)(=O)c3ccccc3)c3ccccc32)cc1`: the inhibition at 20 µM in the experiment with 3T3-L1 [1] is -18%.
In the case of `Cc1ccc(S(=O)(=O)N(Cc2cn(Cc3ccccc3)nn2)Cc2c(C)c3ccccc3n2S(=O)(=O)c2ccc(C)cc2)cc1`, the inhibition at 20 µM in the experiment with 3T3-L1 [1] is -5.9%.
With `Cc1ccc(S(=O)(=O)n2cc(CN(Cc3cccc(F)c3F)S(C)(=O)=O)c3ccccc32)cc1`, in the experiment on 3T3-L1 [1], the inhibition at 20 µM is -3.3%.
For `COc1cc(OC)c(Cn2cc(CN(Cc3cn(S(=O)(=O)c4ccc(C)cc4)c4ccccc34)S(=O)(=O)c3ccc(C)cc3)nn2)c(OC)c1`, the inhibition at 20 µM in the experiment on 3T3-L1 [1] is -22%.
Take `O=S(=O)(c1ccc(F)cc1)n1cc(CNCc2cccc(F)c2F)c2ccccc21`: in the experiment with 3T3-L1 [1], the inhibition at 20 µM amounted to 21%. Moreover, the pIC50 in the experiment on 3T3-L1 [2] is 4.91.
As for `Cc1ccc(S(=O)(=O)N(Cc2cn(Cc3ccccc3)nn2)Cc2c(-c3ccccc3)c3ccccc3n2S(=O)(=O)c2ccc(C)cc2)cc1`, the inhibition at 20 µM with 3T3-L1 [1] came out at 0.03%.
Consider `Fc1cccc(CNCc2ccccc2)c1F`, for which the inhibition at 20 µM in the experiment on 3T3-L1 [1] is -38.5%.
For `Cc1ccc(S(=O)(=O)N(Cc2cccc(F)c2F)Cc2cn(S(=O)(=O)c3ccc(F)cc3)c3ccccc23)cc1`, the inhibition at 20 µM in the experiment with 3T3-L1 [1] was -35%.
The same measure, in the same setting: in the case of `Cc1ccc(S(=O)(=O)N(Cc2ccc(F)cc2)Cc2cccc(F)c2F)cc1` it was -97.7%.
As for `CC(=O)N(Cc1cn(Cc2cccc(F)c2F)nn1)Cc1cn(S(=O)(=O)c2ccc(C)cc2)c2ccccc12`, in the experiment with 3T3-L1 [1], the inhibition at 20 µM came out at 39.5%. Further, the pIC50 with 3T3-L1 [2] was 5.04.
`O=C(N(Cc1ccc(F)cc1)Cc1cccc(F)c1F)C(F)(F)F`: the inhibition at 20 µM in the experiment with 3T3-L1 [1] is -39.8%.
Regarding `Cc1ccc(S(=O)(=O)N(Cc2cn(Cc3ccccc3Cl)nn2)Cc2cn(S(=O)(=O)c3ccc(C)cc3)c3ccccc23)cc1`, the inhibition at 20 µM in the experiment on 3T3-L1 [1] was -4.8%.
On to `CC(C)OC(=O)C(C)(C)Oc1ccc(C(=O)c2ccc(Cl)cc2)cc1`, for which the outcome in the experiment on Syrian golden hamster [3], with Syrian golden hamster [4], in the experiment on Syrian golden hamster [5], in the experiment with Syrian golden hamster [6], in the experiment on Syrian golden hamster [7] and with Syrian golden hamster [8] was Active. Also, the outcome in the experiment with Syrian golden hamster [9] and in the experiment on Syrian golden hamster [10] was Active.
As to `Fc1ccc(CNCc2cccc(F)c2F)cc1`, in the experiment on 3T3-L1 [1], the inhibition at 20 µM was -53.4%.
Take `Cc1ccc(S(=O)(=O)N(Cc2cn(Cc3ccccc3)nn2)Cc2cn(S(=O)(=O)c3ccc(C)cc3)c3ccccc23)cc1`: in the experiment on 3T3-L1 [1], the inhibition at 20 µM was determined as 3.4%.
Still for that read-out and setting: in the case of `O=C(N(Cc1cccc(F)c1F)Cc1cn(S(=O)(=O)c2ccc(F)cc2)c2ccccc12)C(F)(F)F` it was -52.3%; in that of `Cc1ccc(S(=O)(=O)n2cc(CN(Cc3cn(Cc4cc(F)ccc4F)nn3)S(C)(=O)=O)c3ccccc32)cc1`, 3.4%.
For `Cc1ccc(S(=O)(=O)n2c(CN(Cc3cn(Cc4ccc(F)cc4F)nn3)S(C)(=O)=O)c(C)c3ccccc32)cc1`, the inhibition at 20 µM in the experiment on 3T3-L1 [1] was -20.8%.
Same read-out and setting: the same measure for `COc1ccc(Cn2cc(CN(Cc3cn(S(=O)(=O)c4ccc(C)cc4)c4ccccc34)S(=O)(=O)c3ccc(C)cc3)nn2)c(OC)c1OC`: -18%; for `Cc1ccc(S(=O)(=O)N(Cc2cn(Cc3ccc(F)cc3F)nn2)Cc2cn(S(=O)(=O)c3ccc(C)cc3)c3ccccc23)cc1`: 12.3%.
On the same count and under the same terms, in the case of `COc1ccc(Cn2cc(CN(Cc3cn(S(=O)(=O)c4ccc(C)cc4)c4ccccc34)S(=O)(=O)c3ccc(C)cc3)nn2)cc1` it was 1%; in that of `Cc1ccc(S(=O)(=O)n2cc(CN(Cc3cn(Cc4ccc(F)cc4)nn3)S(=O)(=O)c3ccccc3)c3ccccc32)cc1`, -21%; in that of `Cc1ccc(S(=O)(=O)n2cc(CN(Cc3ccccc3)Cc3cccc(F)c3F)c3ccccc32)cc1`, -13.1%.
Take `O=S(=O)(c1ccc(F)cc1)N(Cc1cccc(F)c1F)Cc1cn(S(=O)(=O)c2ccc(F)cc2)c2ccccc12`: the inhibition at 20 µM in the experiment with 3T3-L1 [1] was -20%.
The same measure, in the same setting: the same measure for `O=S(=O)(c1ccc(F)cc1)N(Cc1ccccc1)Cc1cccc(F)c1F`: -81.9%; for `Cc1ccc(S(=O)(=O)N(Cc2cn(Cc3ccc(F)cc3)nn2)Cc2c(-c3ccccc3)c3ccccc3n2S(=O)(=O)c2ccc(C)cc2)cc1`: -7.6%.
On the same count and under the same terms, the same measure for `Cc1ccc(S(=O)(=O)N(Cc2cn(Cc3ccc(F)cc3F)nn2)Cc2c(C)c3ccccc3n2S(=O)(=O)c2ccc(C)cc2)cc1`: -22%.
The same measure, in the same setting: in the case of `Cc1ccc(S(=O)(=O)n2cc(CN(Cc3cccc(F)c3F)C(=O)C(F)(F)F)c3ccccc32)cc1` it was -5.5%; in that of `Cc1ccc(S(=O)(=O)N(Cc2cccc(F)c2F)Cc2cn(S(=O)(=O)c3ccc(C)cc3)c3ccccc23)cc1`, -13.9%.
Consider `Cc1ccc(S(=O)(=O)n2cc(CNCc3cccc(F)c3F)c3ccccc32)cc1`, for which the inhibition at 20 µM in the experiment on 3T3-L1 [1] is 46%. In addition, in the experiment on 3T3-L1 [2], the negative-log IC50 (pIC50) is 4.52.
Consider `Cc1ccc(S(=O)(=O)n2cc(CN(Cc3cn(Cc4ccc(F)cc4)nn3)S(C)(=O)=O)c3ccccc32)cc1`, for which, in the experiment on 3T3-L1 [1], the inhibition at 20 µM is -19.5%.
The same measure, in the same setting: the same measure for `Fc1cccc(CNCc2c[nH]c3ccccc23)c1F`: -1.7%.
On the same count and under the same terms, in the case of `COc1cc(Cn2cc(CN(Cc3c(-c4ccccc4)c4ccccc4n3S(=O)(=O)c3ccc(C)cc3)S(=O)(=O)c3ccc(C)cc3)nn2)cc(OC)c1OC` it was -10.9%; in that of `Cc1ccc(S(=O)(=O)N(Cc2ccccc2)Cc2cccc(F)c2F)cc1`, -35.7%.
Regarding `Cc1ccc(S(=O)(=O)n2cc(CN(Cc3cn(Cc4cc(F)ccc4F)nn3)S(=O)(=O)c3ccccc3)c3ccccc32)cc1`, the inhibition at 20 µM in the experiment with 3T3-L1 [1] is -6.5%.
For `CC(=O)N(Cc1cccc(F)c1F)Cc1cn(S(=O)(=O)c2ccc(F)cc2)c2ccccc12`, in the experiment on 3T3-L1 [1], the inhibition at 20 µM is 25.8%. The pIC50 in the experiment on 3T3-L1 [2] is 4.97.
The matching figures for `CC(=O)N(Cc1cccc(F)c1F)Cc1cn(S(=O)(=O)c2ccc(C)cc2)c2ccccc12`: 57.5% and 4.76.
Take `COc1ccc(Cn2cc(CN(Cc3cn(S(=O)(=O)c4ccc(C)cc4)c4ccccc34)S(=O)(=O)c3ccc(C)cc3)nn2)c(OC)c1`: the inhibition at 20 µM in the experiment with 3T3-L1 [1] worked out at 7.6%.
